Converted amounts (≈) assume the structure as drawn.
Columns and labels:
Trypanosoma cruzi = assay: WHO-TDR: Chagas disease; assay type: functional, organism-based, Homo sapiens; conditions: MRC5
How it was run: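 Whole-organism screen of a 10,000-compound diverse library from Life Chemicals, filtered for drug-likeness and reactive groups, against intracellular amastigotes of Trypanosoma cruzi Tulahuen CL2 beta-galactosidase strain grown in MRC-5SV2 human lung fibroblast host cells. The assay followed previously published standard procedures, with a reference drug as positive control. Antiparasitic potency is reported as IC50.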

Leishmania infantum = assay: WHO-TDR: Leishmaniasis; assay type: functional, organism-based, Mus musculus; conditions: Macrophage
How it was run: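 The screened collection came from Life Chemicals: 10,000 diverse compounds selected after filtering for drug-likeness and reactive groups. Each was tested in a whole-organism assay against Leishmania infantum MHOM/MA(BE)/67 amastigotes inside murine peritoneal macrophages, using previously published standard procedures and a reference drug as positive control. Results are IC50 values for antiparasitic potency.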

[1] = WHO-TDR: Cytotoxicity; assay type: toxicity, cell-based; conditions: human, MRC5 cells
Onchocerca ochengi [2] = assay: (§1) WHO-TDR: Onchocerciasis; assay type: functional; design: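 at 12.5 µM on microfilariae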
How it was run: (§2)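 Values are reported as percent inhibition and as IC50. They come from a whole-organism screen of a 10,000-compound diverse Life Chemicals library against microfilariae of Onchocerca ochengi or Onchocerca lienalis. The screen followed previously published standard procedures, with reference drugs as positive controls.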

Schistosoma mansoni = assay: WHO-TDR: Schistosomiasis; assay type: functional; design: concentration or dose not given beside the values
How it was run: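 Values are reported as percent inhibition and IC50. They come from a whole-organism screen of a 10,000-compound diverse Life Chemicals library against larval and/or adult worms of Schistosoma mansoni, Puerto Rican strain. The library had been filtered for drug-likeness and reactive groups.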

[3] = system: Trypanosoma brucei brucei; assay: WHO-TDR: Human African Trypanosomiasis (HAT); assay type: functional, organism-based; conditions: Squib-427
How it was run: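 Screening used a 10,000-compound diverse library supplied by Life Chemicals and filtered for drug-likeness and reactive groups. Whole bloodstream-form parasites of Trypanosoma brucei Squib 427 strain were assayed according to previously published standard procedures, with reference drugs as positive controls. The reported measure is IC50, reflecting antiparasitic potency.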

Plasmodium falciparum K1 = assay: WHO-TDR: Malaria; assay type: functional, organism-based, Homo sapiens; conditions: Erythrocyte
How it was run: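 This whole-organism screen covered 10,000 drug-likeness-filtered and reactive-group-filtered compounds from Life Chemicals. The target was the Plasmodium falciparum K1 strain in human red blood cells, and the readout was antiplasmodial IC50.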

Onchocerca ochengi [4] = assay: as §1; assay type: functional; design: concentration or dose not given beside the values; how it was run: as §2; remark: listed apart in the source
Onchocerca lienalis = assay: as §1; assay type: functional; design: concentration or dose not given beside the values; how it was run: as §2;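 note: at 12.5 µM on microfilariae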
Brugia malayi = assay: WHO-TDR: Lymphatic Filariasis; assay type: functional; design: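 tested at 10 µM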
How it was run: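 Values are percent inhibition and IC50 from a whole-organism screen against Brugia malayi microfilariae. The compounds, 10,000 in all, came from a diverse Life Chemicals library filtered for drug-likeness and reactive groups.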

| SMILES | IC50 (Leishmania infantum) [µg/mL] | IC50 [3] [µg/mL] | IC50 (Plasmodium falciparum K1) [µg/mL] | IC50 (Trypanosoma cruzi) [µg/mL] | IC50 [1] [µg/mL] | % Inhibition (Onchocerca ochengi [2]) [%] | % Inhibition (Schistosoma mansoni) [%] | % Inhibition (Onchocerca ochengi [4]) [%] | % Inhibition (Onchocerca lienalis) [%] | % Inhibition (Brugia malayi) [%] |
| --- | --- | --- | --- | --- | --- | --- | --- | --- | --- | --- |
| O=C(CSc1ncc(-c2ccccc2)[nH]1)Nc1cc(C(F)(F)F)ccc1Cl | > 12.4 | > 12.4 | > 12.4 | > 12.4 | > 12.4 | 100 | 0 | 0 | – | – |
| CN1C(=O)C(C)(C)COc2ccc(NS(=O)(=O)c3ccccc3F)cc21 | > 11.4 | > 11.4 | > 11.4 | > 11.4 | > 11.4 | 100 | 0 | 0 | – | – |
| CSc1nc(NC(C)C)c2cnn(CCNC(=O)COc3ccc(Cl)cc3)c2n1 | > 13 | 4.13 (≈ 9.49 µM) | > 13 | 4.18 (≈ 9.62 µM) | > 13 | 100 | 0 | 0 | – | – |
| O=C(CC1CSc2nccc(=O)n21)Nc1ccc(Cl)c(Cl)c1 (centres undefined) | > 10.7 | > 10.7 | > 10.7 | > 10.7 | > 10.7 | 100 | 0 | 0 | – | – |
| CCOC(=O)CCNC(=O)NCC1CC(=O)N(c2ccc(Cl)cc2)C1 (centres undefined) | > 11 | > 11 | > 11 | > 11 | > 11 | – | 0 | 100 | – | – |
| Oc1ccc(Br)cc1/C=N/Nc1ncnc2[nH]cnc12 | 3.24 (≈ 9.71 µM) | 0.341 (≈ 1.02 µM) | 3.68 (≈ 11 µM) | 0.193 (≈ 0.579 µM) | 0.364 (≈ 1.09 µM) | – | 0 | – | -1 | 50 |
| CCc1ccccc1-n1c(C)cn2c3c(=O)n(CC(C)C)c(=O)n(C)c3nc12 | > 11.4 | 0.342 (≈ 0.901 µM) | 3.29 (≈ 8.68 µM) | > 11.4 | > 11.4 | – | 0 | – | 20 | 0 |
| CS(=O)(=O)c1ccc(CC(=O)Nc2nc3c(s2)-c2cccc4cccc-3c24)cc1 | 4.08 (≈ 9.71 µM) | 4.29 (≈ 10.2 µM) | 7.42 (≈ 17.6 µM) | 0.317 (≈ 0.754 µM) | 0.688 (≈ 1.64 µM) | – | 0 | – | 11.35 | 0 |
| O=C(CCCS(=O)(=O)c1ccc(F)cc1)Nc1nc2c(s1)CSc1ccccc1-2 | > 13.5 | 4.36 (≈ 9.71 µM) | 6 (≈ 13.4 µM) | 5.29 (≈ 11.8 µM) | > 13.5 | – | 100 | – | 66.33 | 0 |
| CCN(C1CCCCC1)S(=O)(=O)c1ccc(C(=O)Nc2nnc(-c3ccco3)o2)cc1 | 4.32 (≈ 9.71 µM) | 4.32 (≈ 9.71 µM) | > 13.3 | 0.442 (≈ 0.994 µM) | 6.19 (≈ 13.9 µM) | – | 0 | – | 20 | 0 |
| CN(C)CCCN(C(=O)c1ccc(Br)s1)c1nc2ccccc2s1 | > 13.8 | 4.37 (≈ 10.3 µM) | 5.41 (≈ 12.8 µM) | 0.791 (≈ 1.86 µM) | > 13.8 | – | 0 | – | 11.35 | 0 |
| O=C(/C=C/c1cccs1)N(CCCN1CCOCC1)c1nc2ccccc2s1 | 1.98 (≈ 4.79 µM) | 4.37 (≈ 10.6 µM) | 10.5 (≈ 25.3 µM) | 4.43 (≈ 10.7 µM) | > 13.5 | – | 0 | – | 16.32 | 0 |
| CCCn1/c(=N/C(=O)C2=COCCO2)sc2c(C)ccc(OC)c21 | > 10.5 | > 10.5 | 3.18 (≈ 9.13 µM) | 0.89 (≈ 2.55 µM) | > 10.5 | – | 0 | – | 20 | 0 |
| CCN(CC)CCSc1ccc(-c2ccc(Cl)cc2)nn1 | > 9.66 | > 9.66 | 0.368 (≈ 1.14 µM) | > 9.66 | > 9.66 | – | 0 | – | 0 | 0 |
| COc1ccc(Cl)c2sc(N(CCCN(C)C)C(=O)c3ccc(Br)s3)nc12 | 0.51 (≈ 1.04 µM) | 5.66 (≈ 11.6 µM) | > 15.8 | 1.77 (≈ 3.62 µM) | 6.71 (≈ 13.7 µM) | – | 100 | – | 0 | 0 |
| COc1ccc(Cl)c2sc(N(CCCN(C)C)C(=O)c3ccco3)nc12 | 0.418 (≈ 1.06 µM) | 4.08 (≈ 10.4 µM) | > 12.9 | 1.36 (≈ 3.46 µM) | 4.17 (≈ 10.6 µM) | – | 0 | – | 0 | 0 |
| Cc1nn(-c2ccccc2)c2ncc(C(=O)NCC3CCCO3)c(Cl)c12 (centres undefined) | 3.6 (≈ 9.71 µM) | 0.376 (≈ 1.01 µM) | > 11.1 | 0.392 (≈ 1.06 µM) | 3.52 (≈ 9.49 µM) | – | 0 | – | 66.7 | 0 |

Now from value to molecule, other results behind:

| IC50 (Leishmania infantum) [µg/mL] | IC50 [3] [µg/mL] | IC50 (Plasmodium falciparum K1) [µg/mL] | SMILES | IC50 (Trypanosoma cruzi) [µg/mL] | IC50 [1] [µg/mL] | % Inhibition (Onchocerca ochengi [2]) [%] | % Inhibition (Schistosoma mansoni) [%] | % Inhibition (Onchocerca ochengi [4]) [%] | % Inhibition (Onchocerca lienalis) [%] | % Inhibition (Brugia malayi) [%] |
| --- | --- | --- | --- | --- | --- | --- | --- | --- | --- | --- |
| > 10 | 3.25 (≈ 9.71 µM) | 8.46 (≈ 25.3 µM) | O=C(Nc1onc2c1CCCC2)c1cccc(Oc2ccccc2)c1 | 4.23 (≈ 12.7 µM) | > 10 | 100 | 0 | 0 | – | – |
| 0.407 (≈ 0.97 µM) | > 12.6 | > 12.6 | CC(C)S(=O)(=O)c1ccc(C(=O)Nc2ccccc2-c2nc3ccccc3[nH]2)cc1 | > 12.6 | > 12.6 | – | 0 | – | 13.3 | 0 |
| > 13.6 | 0.528 (≈ 1.16 µM) | > 13.6 | CCN(C1CCCCC1)S(=O)(=O)c1ccc(C(=O)Nc2nnc(-c3ccccc3)o2)cc1 | 0.431 (≈ 0.948 µM) | 1.61 (≈ 3.54 µM) | – | 0 | – | 53.3 | 0 |
| 4.32 (≈ 9.71 µM) | > 13.3 | > 13.3 | O=C(COc1ccc(Cl)cc1Cl)N(Cc1ccccn1)c1nc2ccccc2s1 | 0.863 (≈ 1.94 µM) | > 13.3 | – | 0 | – | 0 | 0 |
| > 13 | 4.2 (≈ 9.71 µM) | 9.42 (≈ 21.8 µM) | Cc1ccc(C)c(-c2csc(NC(=O)CCCS(=O)(=O)c3ccc(F)cc3)n2)c1 | 0.588 (≈ 1.36 µM) | 0.999 (≈ 2.31 µM) | – | 0 | – | 12.34 | 0 |
| > 14.2 | 2.96 (≈ 6.25 µM) | > 14.2 | CN(Cc1ccco1)S(=O)(=O)c1ccc(C(=O)Nc2nnc(-c3ccccc3Cl)o2)cc1 | 0.465 (≈ 0.983 µM) | 0.807 (≈ 1.71 µM) | – | 0 | – | 0 | 0 |
| > 14.7 | 10.1 (≈ 20.6 µM) | > 14.7 | Cc1ccc(-c2nnc(NC(=O)c3ccc(S(=O)(=O)N4CCc5ccccc5C4)cc3)o2)cc1C | 0.538 (≈ 1.1 µM) | 8.86 (≈ 18.1 µM) | – | 0 | – | 0 | 0 |
| > 13.6 | > 13.6 | 11 (≈ 24.2 µM) | CCOc1ccc2nc(N(Cc3cccnc3)C(=O)CSc3ccc(F)cc3)sc2c1 | 0.223 (≈ 0.492 µM) | > 13.6 | – | 0 | – | 26.7 | 0 |
| 0.366 (≈ 0.971 µM) | 3.57 (≈ 9.49 µM) | > 11.3 | COc1ccc(Cl)c2sc(NC(=O)c3ccc4c(c3)OCCO4)nc12 | 0.702 (≈ 1.86 µM) | 3.43 (≈ 9.09 µM) | – | 0 | – | 53.4 | 0 |
| > 10.7 | 0.347 (≈ 0.971 µM) | > 10.7 | COc1ccc(SCC(=O)Nc2nc(-c3ccccn3)cs2)cc1 | 0.356 (≈ 0.996 µM) | > 10.7 | – | 0 | – | 86.55 | 0 |
| > 10.7 | 0.341 (≈ 0.959 µM) | 0.138 (≈ 0.388 µM) | CC(C)Sc1ccc(C(=O)Nc2nc(-c3ccccn3)cs2)cc1 | 0.368 (≈ 1.04 µM) | 3.11 (≈ 8.75 µM) | – | 0 | – | 86.7 | 0 |
| 3.73 (≈ 9.71 µM) | 3.73 (≈ 9.71 µM) | 0.271 (≈ 0.705 µM) | COc1ccc(-c2nc(NC(=O)Cc3ccc(SC)cc3)sc2C)cc1 | 1.95 (≈ 5.07 µM) | 1.29 (≈ 3.37 µM) | – | 0 | – | 45.5 | 0 |
| > 12 | 3.52 (≈ 8.79 µM) | 3.55 (≈ 8.87 µM) | COc1ccc(OC)c(-c2csc(NC(=O)Cc3ccc(SC)cc3)n2)c1 | 0.663 (≈ 1.66 µM) | > 12 | – | 0 | – | 11.35 | 0 |
